Measurements from ChEMBL document CHEMBL1914368, “Imidazo[1,5-a]quinoxalines as irreversible BTK inhibitors for the treatment of rheumatoid arthritis” (Bioorg Med Chem Lett, 2011).
pIC50: −log10 of the molar value. Active and inactive are the calls of the source. No cut-off for these calls is given here.

Experiments:
[1] = molecular target: T1, Receptor tyrosine-protein kinase erbB-4 (Homo sapiens, UniProt Q15303); assay: Inhibition of ERBB4 relative to control
[2] = molecular target: Tyrosine-protein kinase Lyn (Homo sapiens, UniProt P07948); assay: Inhibition of LYN-A expressed in Sf9 cells after 60 mins by TR-FRET Assay
Tyrosine-protein kinase Lyn, sequence (P07948 whole entry): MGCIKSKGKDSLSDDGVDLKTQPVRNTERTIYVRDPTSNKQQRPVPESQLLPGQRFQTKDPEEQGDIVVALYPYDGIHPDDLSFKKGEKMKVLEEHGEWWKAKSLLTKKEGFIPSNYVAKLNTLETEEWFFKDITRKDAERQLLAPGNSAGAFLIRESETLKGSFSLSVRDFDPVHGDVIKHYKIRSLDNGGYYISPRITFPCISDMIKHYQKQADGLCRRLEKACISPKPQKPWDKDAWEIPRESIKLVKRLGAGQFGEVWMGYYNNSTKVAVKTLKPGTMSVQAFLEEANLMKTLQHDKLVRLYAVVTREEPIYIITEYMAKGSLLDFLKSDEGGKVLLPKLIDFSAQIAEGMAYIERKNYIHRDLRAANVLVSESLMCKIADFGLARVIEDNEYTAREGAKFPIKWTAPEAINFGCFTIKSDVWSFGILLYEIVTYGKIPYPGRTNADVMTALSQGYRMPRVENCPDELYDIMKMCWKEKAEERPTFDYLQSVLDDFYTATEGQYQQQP

[3] = molecular target: Tyrosine-protein kinase Lck (Homo sapiens, UniProt P06239); assay: Inhibition of C-terminal His6-tagged human full-length LCK expressed in Sf9 cells after 60 mins by TR-FRET Assay
[4] = molecular target: T2, Tyrosine-protein kinase BTK (Homo sapiens, UniProt Q06187); assay: Inhibition of human full-length BTK expressed in Sf9 cells using FAM-Srctide peptide as substrate preincubated for 60 mins measured after 60 mins by TR-FRET Assay
T2 sequence (Q06187 whole entry): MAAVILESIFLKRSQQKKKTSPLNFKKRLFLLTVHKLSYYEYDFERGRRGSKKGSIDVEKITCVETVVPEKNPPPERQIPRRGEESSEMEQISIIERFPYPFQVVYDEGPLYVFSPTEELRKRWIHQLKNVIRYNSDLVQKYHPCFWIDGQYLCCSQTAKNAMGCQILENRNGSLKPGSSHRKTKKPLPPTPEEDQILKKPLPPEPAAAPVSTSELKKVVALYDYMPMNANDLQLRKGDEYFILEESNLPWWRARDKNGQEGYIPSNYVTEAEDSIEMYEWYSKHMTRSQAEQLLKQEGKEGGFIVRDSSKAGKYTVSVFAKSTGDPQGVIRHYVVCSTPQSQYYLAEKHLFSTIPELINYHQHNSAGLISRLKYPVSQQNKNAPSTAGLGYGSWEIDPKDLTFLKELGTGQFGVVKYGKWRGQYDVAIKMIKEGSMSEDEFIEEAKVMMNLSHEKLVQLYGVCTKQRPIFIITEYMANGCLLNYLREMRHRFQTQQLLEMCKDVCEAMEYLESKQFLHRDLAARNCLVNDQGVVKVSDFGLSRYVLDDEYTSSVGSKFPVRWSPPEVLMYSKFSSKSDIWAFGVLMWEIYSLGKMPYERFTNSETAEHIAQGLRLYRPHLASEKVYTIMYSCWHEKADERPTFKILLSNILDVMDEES
How it was run: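 The compound was pre-incubated with the kinase before the enzymatic reaction was started. IC50 values are averages of two or more determinations.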

[5] = molecular target: T2, Tyrosine-protein kinase BTK; assay: Inhibition of BTK autophosphorylation at PY223 in human Ramos B cells after 20 mins by Western blot analysis; type: cell-based
[6] = Half life in mouse at 2 mg/kg, iv; type: ADME, organism-based; design: dose 2 mg/kg, route intravenous; conditions: in vivo
[7] = Oral bioavailability in mouse at 10 mg/kg; type: ADME, organism-based; conditions: in vivo
How it was run: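 Mouse pharmacokinetics from single dosing at 2 mg/kg iv and 10 mg/kg po. The study derived AUC, T1/2, clearance, Vss, Tmax, Cmax and oral bioavailability (%F) from the paired iv and po arms.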

Mus musculus [8] = assay: Antiarthritic activity in C57BL/6 mouse assessed as inhibition of T-independent type 2 antigen-induced NP-specific IgM antibody titer production administered qd for 7 days by ELISA; type: functional, organism-based; conditions: C57BL6
How it was run: (§1)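 Female C57BL/6 mice, 8–10 weeks old, immunized ip with NP(109)-Ficoll (TI-2 antigen). Compound or vehicle given po daily for 7 days, starting 1 day before immunization. Serum was collected 6 days after immunization, and NP-specific IgM and IgG3 titers were measured by ELISA.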

Mus musculus [9] = assay: Antiarthritic activity in C57BL/6 mouse assessed as inhibition of T-independent type 2 antigen-induced IgG3 antibody titer production administered qd for 7 days by ELISA; type: functional, organism-based; conditions: C57BL6; how it was run: as §1
Mus musculus [10] = assay: Antiarthritic activity in DBA/1 JBomTac mouse collagen-induced arthritis model assessed as inhibition of disease progression at 10 mg/kg, po qd measured on day 7 to 22; type: functional, organism-based; design: dose 10 mg/kg
How it was run: (§2)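 Semi-therapeutic collagen-induced arthritis model. Blinded paw scoring used a 0–4 scale, reported as mean and SEM. Comparison to vehicle used Student's t-test, P <0.05.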

Mus musculus [11] = assay: Antiarthritic activity in DBA/1 JBomTac mouse collagen-induced arthritis model assessed as inhibition of disease progression at 3 mg/kg, po qd measured on day 5 to 22; type: functional, organism-based; design: dose 3 mg/kg; how it was run: as §2
Mus musculus [12] = assay: Antiarthritic activity in DBA/1 JBomTac mouse collagen-induced arthritis model assessed as inhibition of disease progression at 1 mg/kg, po qd measured on day 19 to 22; type: functional, organism-based; design: dose 1 mg/kg; how it was run: as §2
[13] = molecular target: RAC-alpha serine/threonine-protein kinase (Homo sapiens) (UniProt P31749); assay: Inhibition of AKT1 relative to control; conditions: concentration not given here
[14] = molecular target: Tyrosine-protein kinase Blk (Homo sapiens, UniProt P51451); assay: Inhibition of BLK relative to control
[15] = molecular target: Serine/threonine-protein kinase B-raf (Homo sapiens) (UniProt P15056); assay: Inhibition of B-Raf relative to control; conditions: concentration not given here
[16] = molecular target: T2, Tyrosine-protein kinase BTK; assay: Inhibition of BTK relative to control
[17] = molecular target: Serine/threonine-protein kinase Chk1 (Homo sapiens) (UniProt O14757); assay: Inhibition of CHEK1 relative to control; conditions: concentration not given here
[18] = molecular target: Ephrin type-A receptor 8 (Homo sapiens) (UniProt P29322); assay: (§3) Inhibition of EPHA8 relative to control; conditions: concentration not given here
Ephrin type-A receptor 8 = Ephrin type-A receptor 8 (Homo sapiens, UniProt P29322); assay: as §3
[19] = molecular target: T1, Receptor tyrosine-protein kinase erbB-4; assay: Inhibition of HER4 relative to control; conditions: concentration not given here
[20] = molecular target: Tyrosine-protein kinase Fer (Homo sapiens) (UniProt P16591); assay: Inhibition of FER relative to control; conditions: concentration not given here
[21] = molecular target: Receptor-type tyrosine-protein kinase FLT3 (Homo sapiens) (UniProt P36888); assay: Inhibition of FLT3 relative to control; conditions: concentration not given here
[22] = molecular target: Serine/threonine-protein kinase mTOR (Homo sapiens) (UniProt P42345); assay: Inhibition of FRAP1 relative to control; conditions: concentration not given here
[23] = molecular target: Glycogen synthase kinase-3 alpha (Homo sapiens) (UniProt P49840); assay: Inhibition of GSK3A relative to control; conditions: concentration not given here
[24] = molecular target: Tyrosine-protein kinase HCK (Homo sapiens) (UniProt P08631); assay: Inhibition of HCK relative to control; conditions: concentration not given here
Tyrosine-protein kinase HCK (Homo sapiens), sequence (P08631 2-526 limits assumed): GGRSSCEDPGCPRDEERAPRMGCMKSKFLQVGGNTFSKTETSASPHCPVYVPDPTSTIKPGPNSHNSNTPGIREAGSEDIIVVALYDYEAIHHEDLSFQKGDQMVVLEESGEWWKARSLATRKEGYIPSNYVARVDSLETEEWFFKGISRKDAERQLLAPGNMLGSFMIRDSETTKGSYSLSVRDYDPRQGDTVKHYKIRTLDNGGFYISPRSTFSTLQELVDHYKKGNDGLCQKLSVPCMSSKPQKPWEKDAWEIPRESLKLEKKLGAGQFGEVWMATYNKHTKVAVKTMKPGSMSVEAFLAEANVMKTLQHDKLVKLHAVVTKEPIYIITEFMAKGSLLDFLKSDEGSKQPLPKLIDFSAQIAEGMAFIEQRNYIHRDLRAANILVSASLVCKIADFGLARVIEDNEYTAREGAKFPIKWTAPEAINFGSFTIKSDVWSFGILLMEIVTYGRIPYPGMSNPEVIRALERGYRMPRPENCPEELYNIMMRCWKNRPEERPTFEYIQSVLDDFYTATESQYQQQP

[25] = molecular target: Insulin receptor (Homo sapiens) (UniProt P06213); assay: Inhibition of INSR relative to control; conditions: concentration not given here
[26] = molecular target: Interleukin-1 receptor-associated kinase 4 (Homo sapiens) (UniProt Q9NWZ3); assay: Inhibition of IRAK4 relative to control; conditions: concentration not given here
[27] = molecular target: Tyrosine-protein kinase JAK3 (Homo sapiens) (UniProt P52333); assay: Inhibition of JAK3 relative to control; conditions: concentration not given here
Tyrosine-protein kinase JAK3 (Homo sapiens), sequence (P52333 whole entry): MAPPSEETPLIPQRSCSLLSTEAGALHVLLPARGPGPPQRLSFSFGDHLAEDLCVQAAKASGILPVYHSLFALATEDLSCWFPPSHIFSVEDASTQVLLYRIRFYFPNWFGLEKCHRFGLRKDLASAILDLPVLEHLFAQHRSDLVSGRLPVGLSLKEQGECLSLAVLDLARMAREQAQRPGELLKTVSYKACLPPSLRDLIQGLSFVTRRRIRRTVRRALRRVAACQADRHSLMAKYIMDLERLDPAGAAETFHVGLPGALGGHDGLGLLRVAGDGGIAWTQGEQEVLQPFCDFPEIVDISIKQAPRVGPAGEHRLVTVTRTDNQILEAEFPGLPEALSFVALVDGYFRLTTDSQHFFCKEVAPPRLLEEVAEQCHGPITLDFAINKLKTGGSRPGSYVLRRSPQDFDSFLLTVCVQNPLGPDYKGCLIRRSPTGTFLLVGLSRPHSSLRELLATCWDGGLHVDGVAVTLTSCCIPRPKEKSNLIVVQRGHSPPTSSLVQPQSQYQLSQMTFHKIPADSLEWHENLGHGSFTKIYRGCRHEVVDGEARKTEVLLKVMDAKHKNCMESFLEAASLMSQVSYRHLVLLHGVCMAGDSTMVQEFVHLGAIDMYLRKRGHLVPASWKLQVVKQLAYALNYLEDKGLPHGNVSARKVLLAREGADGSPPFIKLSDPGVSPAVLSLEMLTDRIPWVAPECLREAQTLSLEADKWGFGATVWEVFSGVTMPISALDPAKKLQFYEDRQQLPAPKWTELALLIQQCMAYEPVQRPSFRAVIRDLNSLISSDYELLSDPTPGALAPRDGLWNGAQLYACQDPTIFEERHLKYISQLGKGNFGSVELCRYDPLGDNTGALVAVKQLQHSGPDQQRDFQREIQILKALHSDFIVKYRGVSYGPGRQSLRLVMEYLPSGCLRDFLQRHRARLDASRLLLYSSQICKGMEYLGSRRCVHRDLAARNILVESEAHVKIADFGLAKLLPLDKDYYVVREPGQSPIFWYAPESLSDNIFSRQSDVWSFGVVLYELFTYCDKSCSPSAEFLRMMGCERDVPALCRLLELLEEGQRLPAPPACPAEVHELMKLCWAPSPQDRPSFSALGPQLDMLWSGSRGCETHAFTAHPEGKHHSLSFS

[28] = molecular target: Mitogen-activated protein kinase 1 (Homo sapiens) (UniProt P28482); assay: Inhibition of MAPK1 relative to control; conditions: concentration not given here
[29] = molecular target: Mitogen-activated protein kinase 9 (Homo sapiens) (UniProt P45984); assay: Inhibition of JNK2 relative to control; conditions: concentration not given here
[30] = molecular target: Serine/threonine-protein kinase MARK1 (Homo sapiens) (UniProt Q9P0L2); assay: Inhibition of MARK1 relative to control; conditions: concentration not given here
Serine/threonine-protein kinase MARK1 (Homo sapiens), sequence (Q9P0L2 whole entry, looked up): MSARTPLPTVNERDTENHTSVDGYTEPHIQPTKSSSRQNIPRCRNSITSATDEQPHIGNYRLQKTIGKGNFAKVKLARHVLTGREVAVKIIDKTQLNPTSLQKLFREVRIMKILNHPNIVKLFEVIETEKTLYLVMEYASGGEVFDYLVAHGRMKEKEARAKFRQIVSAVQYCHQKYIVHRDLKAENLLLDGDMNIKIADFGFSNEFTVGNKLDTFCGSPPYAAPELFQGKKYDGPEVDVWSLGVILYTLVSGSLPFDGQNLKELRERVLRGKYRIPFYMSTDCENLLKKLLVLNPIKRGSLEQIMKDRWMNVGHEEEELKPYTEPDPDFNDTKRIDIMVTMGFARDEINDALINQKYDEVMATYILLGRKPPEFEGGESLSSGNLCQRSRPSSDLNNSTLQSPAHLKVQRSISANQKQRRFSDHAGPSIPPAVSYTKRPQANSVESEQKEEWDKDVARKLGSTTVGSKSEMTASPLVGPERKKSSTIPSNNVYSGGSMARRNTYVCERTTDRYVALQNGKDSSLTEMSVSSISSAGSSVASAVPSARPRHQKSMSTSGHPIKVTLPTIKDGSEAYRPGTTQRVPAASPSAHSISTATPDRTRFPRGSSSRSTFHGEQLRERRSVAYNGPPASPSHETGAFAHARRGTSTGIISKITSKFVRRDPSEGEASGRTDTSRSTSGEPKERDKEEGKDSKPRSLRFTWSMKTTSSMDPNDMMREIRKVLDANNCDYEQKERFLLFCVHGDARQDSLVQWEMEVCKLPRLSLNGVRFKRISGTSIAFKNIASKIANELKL

[31] = molecular target: Hepatocyte growth factor receptor (Homo sapiens) (UniProt P08581); assay: Inhibition of MET relative to control; conditions: concentration not given here
[32] = test system: Hepatocyte growth factor receptor (Homo sapiens), P08581 [M1250T]; assay: Inhibition of MET M1250T mutant relative to control; conditions: concentration not given here
[33] = molecular target: High affinity nerve growth factor receptor (Homo sapiens) (UniProt P04629); assay: Inhibition of NTRK1 relative to control; conditions: concentration not given here
[34] = molecular target: Phosphatidylinositol 4-phosphate 3-kinase C2 domain-containing subunit beta (Homo sapiens) (UniProt O00750); assay: Inhibition of PI3K-C2 beta relative to control; conditions: concentration not given here
[35] = molecular target: cAMP-dependent protein kinase catalytic subunit alpha (Homo sapiens) (UniProt P17612); assay: Inhibition of PRKACA relative to control; conditions: concentration not given here
[36] = molecular target: Protein kinase C alpha type (Homo sapiens) (UniProt P17252); assay: Inhibition of PRKCA relative to control; conditions: concentration not given here
[37] = molecular target: RAF proto-oncogene serine/threonine-protein kinase (Homo sapiens) (UniProt P04049); assay: Inhibition of RAF1 relative to control; conditions: concentration not given here
[38] = molecular target: Proto-oncogene tyrosine-protein kinase receptor Ret (Homo sapiens) (UniProt P07949); assay: Inhibition of RET relative to control; conditions: concentration not given here
[39] = molecular target: Receptor-interacting serine/threonine-protein kinase 2 (Homo sapiens) (UniProt O43353); assay: Inhibition of RIPK2 relative to control; conditions: concentration not given here
[40] = molecular target: Tyrosine-protein kinase SYK (Homo sapiens) (UniProt P43405); assay: Inhibition of SYK relative to control; conditions: concentration not given here
[41] = molecular target: Serine/threonine-protein kinase TBK1 (Homo sapiens) (UniProt Q9UHD2); assay: Inhibition of TBK1 relative to control; conditions: concentration not given here

T1 sequence (Q15303 whole entry): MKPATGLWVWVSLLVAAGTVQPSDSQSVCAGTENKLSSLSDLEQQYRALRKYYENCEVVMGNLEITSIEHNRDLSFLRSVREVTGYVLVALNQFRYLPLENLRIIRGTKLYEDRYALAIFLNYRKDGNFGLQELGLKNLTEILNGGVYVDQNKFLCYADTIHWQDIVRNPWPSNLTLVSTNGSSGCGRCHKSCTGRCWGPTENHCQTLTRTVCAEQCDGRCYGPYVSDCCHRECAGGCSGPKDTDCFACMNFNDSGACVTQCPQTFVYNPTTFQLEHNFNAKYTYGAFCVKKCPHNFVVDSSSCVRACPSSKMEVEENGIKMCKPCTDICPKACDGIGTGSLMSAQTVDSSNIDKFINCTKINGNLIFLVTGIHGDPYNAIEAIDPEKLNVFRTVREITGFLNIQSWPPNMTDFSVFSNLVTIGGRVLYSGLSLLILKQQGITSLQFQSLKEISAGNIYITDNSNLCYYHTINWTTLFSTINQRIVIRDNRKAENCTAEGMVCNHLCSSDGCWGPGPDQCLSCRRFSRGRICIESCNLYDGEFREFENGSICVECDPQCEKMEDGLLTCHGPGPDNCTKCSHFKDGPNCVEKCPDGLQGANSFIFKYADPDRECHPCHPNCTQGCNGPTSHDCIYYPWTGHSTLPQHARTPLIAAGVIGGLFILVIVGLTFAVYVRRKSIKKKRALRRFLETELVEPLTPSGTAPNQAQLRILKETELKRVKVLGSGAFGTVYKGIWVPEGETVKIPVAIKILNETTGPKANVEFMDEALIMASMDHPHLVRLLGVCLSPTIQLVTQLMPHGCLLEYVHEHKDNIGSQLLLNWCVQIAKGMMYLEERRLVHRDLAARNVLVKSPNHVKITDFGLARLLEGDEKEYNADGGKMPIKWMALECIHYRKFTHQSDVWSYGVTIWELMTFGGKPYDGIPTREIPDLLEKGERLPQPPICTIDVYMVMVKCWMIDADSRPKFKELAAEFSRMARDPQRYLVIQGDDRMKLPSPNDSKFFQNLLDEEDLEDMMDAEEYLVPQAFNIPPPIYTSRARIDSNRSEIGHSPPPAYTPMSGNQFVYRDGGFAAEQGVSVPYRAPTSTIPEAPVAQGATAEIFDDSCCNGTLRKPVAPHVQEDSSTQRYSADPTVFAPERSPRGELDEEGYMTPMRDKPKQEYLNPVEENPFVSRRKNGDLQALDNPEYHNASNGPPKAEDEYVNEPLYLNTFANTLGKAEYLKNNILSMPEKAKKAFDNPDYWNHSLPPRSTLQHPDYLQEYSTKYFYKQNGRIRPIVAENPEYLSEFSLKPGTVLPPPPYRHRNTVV

pIC50 [1]: 7.36
pIC50 [2]: 6.20
pIC50 [3]: 6.11
pIC50 [4]: 9.15
pIC50 [5]: 7.32
half-life [6]: 1.5 h
bioavailability [7]: 34%
inhibition [13]: 4%
pIC50 [14]: 7.80
inhibition ([14]; concentration not given here): 109%
inhibition [15]: 19%
pIC50 [16]: 8.48
inhibition [17]: 8%
inhibition [18]: 54%
pIC50 (Ephrin type-A receptor 8): 6.36
inhibition [19]: 101%
inhibition [20]: 7%
inhibition [21]: -8%
inhibition [22]: 0%
inhibition [23]: 8%
inhibition [24]: 5%
inhibition [25]: -5%
inhibition [26]: 10%
inhibition [27]: -4%
inhibition [28]: -4%
inhibition [29]: 18%
inhibition [30]: 8%
inhibition [31]: -1%
inhibition [32]: 5%
inhibition [33]: 8%
inhibition [34]: 11%
inhibition [35]: 11%
inhibition [36]: -6%
inhibition [37]: 9%
inhibition [38]: 6%
inhibition [39]: 8%
inhibition [40]: 0%
inhibition [41]: -5%
Compound: Cc1ccccc1Nc1nc2cc(F)c(N(C)C(=O)/C=C/CN(C)C)cc2n2cncc12
inhibition (Mus musculus [8]): Dose-dependent effect
inhibition (Mus musculus [9]): Dose-dependent effect
Activity (Mus musculus [10]): Active
Activity (Mus musculus [11]): Active
Activity (Mus musculus [12]): Active
